The values below come from ChEMBL document CHEMBL1134766, “Synthesis of 2beta-acyl-3beta-(substituted naphthyl)-8-azabicyclo[3.2.1]octanes and their binding affinities at dopamine and serotonin transport sites” (J Med Chem, 2001).

Molecules are shown by their SMILES.

Assay [1] has as its target Sodium-dependent dopamine transporter (Rattus norvegicus, UniProt P23977). Nature of the assay: Inhibitory activity in displacing [125I]- RTI-55 binding to dopamine transporter in rat striatal membranes. The class given is cell membranes, Striatum, Membrane. The procedure, abridged: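 Nonspecific binding was defined with 1 µM WF-23. Curves were fitted by nonlinear regression, and IC50 is reported because binding at this transporter is multiphasic. Values are mean ± SEM of ≥3 experiments, each run in triplicate.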

Assay [2] deals with Norepinephrine transporter (Rattus norvegicus, UniProt Q9WTR4). Description: Affinity for the displacement of [3H]paroxetine binding to norepinephrine transporter (NET) in rat frontal cortex membranes. The class given is cell membranes, Membrane. (In general: Displacement assays read how much labelled ligand stays bound in the presence of the test substance.)
Norepinephrine transporter, sequence (Q9WTR4 whole entry): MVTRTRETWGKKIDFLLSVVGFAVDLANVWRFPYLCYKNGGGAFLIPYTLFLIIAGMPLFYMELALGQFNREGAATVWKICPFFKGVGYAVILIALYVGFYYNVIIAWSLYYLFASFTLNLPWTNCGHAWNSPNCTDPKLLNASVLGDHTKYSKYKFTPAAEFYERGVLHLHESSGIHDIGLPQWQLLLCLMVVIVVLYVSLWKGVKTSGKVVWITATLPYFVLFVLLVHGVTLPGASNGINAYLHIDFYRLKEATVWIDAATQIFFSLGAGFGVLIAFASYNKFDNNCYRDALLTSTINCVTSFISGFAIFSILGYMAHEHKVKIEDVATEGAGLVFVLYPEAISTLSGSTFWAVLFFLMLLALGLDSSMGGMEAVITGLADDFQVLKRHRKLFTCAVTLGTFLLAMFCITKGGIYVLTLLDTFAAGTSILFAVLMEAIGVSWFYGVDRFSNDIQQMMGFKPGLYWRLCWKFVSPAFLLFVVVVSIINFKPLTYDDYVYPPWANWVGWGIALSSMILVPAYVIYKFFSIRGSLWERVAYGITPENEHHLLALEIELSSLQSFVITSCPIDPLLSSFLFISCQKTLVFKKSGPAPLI
In assay [3] the target is Monoamine transporters; serotonin & dopamine (Rattus norvegicus) (UniProt P31652+P23977). Nature of the assay: SERT/DAT (serotonin transporter/dopamine transporter) binding potency ratio. The class given is protein assay.
Monoamine transporters; serotonin & dopamine (Rattus norvegicus), sequence (P23977 whole entry, looked up): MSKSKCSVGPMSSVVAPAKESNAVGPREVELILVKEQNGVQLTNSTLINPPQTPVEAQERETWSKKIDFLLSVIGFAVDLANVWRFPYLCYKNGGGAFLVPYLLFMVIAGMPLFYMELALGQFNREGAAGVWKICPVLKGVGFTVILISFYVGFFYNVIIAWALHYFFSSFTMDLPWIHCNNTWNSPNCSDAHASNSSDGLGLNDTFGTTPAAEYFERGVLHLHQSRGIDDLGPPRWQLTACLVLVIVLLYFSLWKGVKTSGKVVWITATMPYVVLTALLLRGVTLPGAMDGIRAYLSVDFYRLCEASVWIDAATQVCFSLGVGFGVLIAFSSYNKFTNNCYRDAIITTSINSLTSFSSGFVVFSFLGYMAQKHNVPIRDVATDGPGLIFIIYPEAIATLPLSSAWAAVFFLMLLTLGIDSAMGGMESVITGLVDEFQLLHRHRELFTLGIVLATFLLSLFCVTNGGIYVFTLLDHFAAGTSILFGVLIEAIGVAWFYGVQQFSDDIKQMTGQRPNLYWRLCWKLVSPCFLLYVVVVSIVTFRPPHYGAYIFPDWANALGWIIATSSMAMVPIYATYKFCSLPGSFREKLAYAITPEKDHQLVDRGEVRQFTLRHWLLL
Monoamine transporters; serotonin & dopamine (Rattus norvegicus), sequence (P31652 whole entry, looked up): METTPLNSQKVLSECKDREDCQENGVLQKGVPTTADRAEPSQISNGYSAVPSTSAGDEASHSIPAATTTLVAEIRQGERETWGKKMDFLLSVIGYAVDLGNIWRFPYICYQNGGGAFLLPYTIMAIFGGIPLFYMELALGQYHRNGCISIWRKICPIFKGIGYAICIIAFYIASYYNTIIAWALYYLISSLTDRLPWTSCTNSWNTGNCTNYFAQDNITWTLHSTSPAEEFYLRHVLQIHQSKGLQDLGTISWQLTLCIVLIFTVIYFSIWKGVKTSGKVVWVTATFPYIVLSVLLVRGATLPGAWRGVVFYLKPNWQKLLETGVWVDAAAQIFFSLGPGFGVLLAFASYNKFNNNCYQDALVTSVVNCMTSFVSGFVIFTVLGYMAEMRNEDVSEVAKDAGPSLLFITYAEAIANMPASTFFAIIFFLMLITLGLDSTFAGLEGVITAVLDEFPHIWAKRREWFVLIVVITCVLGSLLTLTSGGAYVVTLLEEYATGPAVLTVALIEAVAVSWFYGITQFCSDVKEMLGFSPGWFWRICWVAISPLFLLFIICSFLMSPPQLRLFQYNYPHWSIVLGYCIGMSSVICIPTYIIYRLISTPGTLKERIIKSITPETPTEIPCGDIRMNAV
Assay [4] concerns the target Sodium-dependent serotonin transporter (Rattus norvegicus, UniProt P31652). Description: Affinity for the displacement of [3H]paroxetine binding to serotonin transporter (SERT) in rat frontal cortex membranes. The class given is cell membranes, Membrane. The procedure, abridged:
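Displacement of 0.4 nM [3H]paroxetine in frontal cortex membranes (50 mg original wet weight) dissected from frozen Sprague-Dawley rat brains, using 7-10 analogue concentrations. Nonspecific binding was defined with 10 µM fluoxetine. Ki was obtained by nonlinear curve fitting and the Cheng-Prusoff equation. Values are mean ± SEM of ≥3 experiments, each in triplicate.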

Sodium-dependent serotonin transporter, sequence (P31652 whole entry): as the sequence (P31652 whole entry, looked up) above
Sodium-dependent dopamine transporter, sequence (P23977 whole entry): as the sequence (P23977 whole entry, looked up) above

As usually defined, the IC50 is the concentration that inhibits the measured activity by half. The low end stands for higher potency, the high end for lower potency. In general, Ki refers to a dissociation constant, usually derived from enzyme kinetics or from competition with a known ligand. Low values mean tighter binding, high ones weaker binding. As for `CCC(=O)C1C(c2ccc3c(I)c(OC)ccc3c2)CC2CCC1N2C` (configuration not stated), the half-inhibitory concentration (IC50) in assay [1] came to 1.31 nM. For the same compound, the inhibition constant (Ki) in assay [2] was 781 nM; in assay [4], 2.27 nM. Moreover, the Potency ratio in assay [3] was found to be 0.6.

Compound `CCC(=O)C1C(c2ccc3ccccc3c2)CC2CCC1N2C` (stereo in doubt) [listing 1 of 2 here] returned an IC50 in assay [1] of 2.51 nM. Further, the inhibition constant (Ki) in assay [2] was found to be 68 nM; in assay [4], 16.4 nM.

Consider `CCC(=O)C1C(c2ccc3cc(I)ccc3c2)CC2CCC1N2C` (configuration not stated), for which the IC50 in assay [1] stood at 0.35 nM. In addition, the Potency ratio in assay [3] was 1. In assay [4], this compound yielded a Ki of 0.37 nM.

For the compound `C=C(C)c1c(OC)ccc2cc(C3CC4CCC(C3C(=O)CC)N4C)ccc12` (configuration not stated), in assay [1], the IC50 is 45 nM. Also, the inhibition constant (Ki) in assay [2] worked out at 2330 nM; in assay [4] it was 88 nM. In addition, in assay [3], the Potency ratio turned out to be 0.5.

In assay [1], `CCC(=O)C1C(c2ccc3cc(C(C)C)ccc3c2)CC2CCC1N2C` (configuration not stated) displayed an IC50 of 0.39 nM. Also, the Potency ratio in assay [3] is 0.2. This compound returned an inhibition constant Ki in assay [4] of 1.97 nM.

Consider `CCC(=O)C1C(c2ccc(CC)c3ccccc23)CC2CCC1N2C` (configuration not stated), for which the 50% inhibitory concentration (IC50) in assay [1] was found to be 75.1 nM. Further, the inhibitory constant (Ki) in assay [2] is 4770 nM; in assay [4] it was 175 nM. Also, in assay [3], the Potency ratio worked out at 0.7.

`CCC(=O)C1C(c2ccc3c(CC)c(OC)ccc3c2)CC2CCC1N2C` (configuration not stated) registered an IC50 in assay [1] of 30.8 nM. Besides, the figures for the Ki in assay [2] and in assay [4] were 3360 nM and 7.55 nM, respectively. The Potency ratio in assay [3] was 4.1.

With `CC(=O)C1C(c2cccc3ccccc23)CC2CCC1N2C` (stereo in doubt; form 1) [listing 1 of 2 here], in assay [3], the Potency ratio was determined as 0.45.

Regarding `CCC(=O)C1C(c2cccc3ccccc23)CC2CCC1N2C` (configuration not stated), affinity in assay [2] was put at a Ki of 49 nM. In assay [3], the Potency ratio was 0.3.

In assay [1], `CC(C)C(=O)C1C(c2ccc3ccccc3c2)CC2CCC1N2C` (configuration not stated) yielded an IC50 of 0.25 nM. In addition, the Ki in assay [2] was found to be 37.6 nM; in assay [4], 2.08 nM. Also, in assay [3], the Potency ratio was determined as 0.12.

Take `CCC(=O)C1C(c2ccc3ccccc3c2)CC2CCC1N2C` (stereo in doubt) [listing 2 of 2 here]: the Potency ratio in assay [3] was 0.15.

Consider `CC(=O)C1C(c2cccc3ccccc23)CC2CCC1N2C` (stereo in doubt; form 1) [listing 2 of 2 here], for which, in assay [1], the half-inhibitory concentration (IC50) was 97 nM. The compound further registered an inhibition constant Ki in assay [4] of 217 nM.

Take `CCC(=O)C1C(c2ccc3cc(OC)ccc3c2)CC2CCC1N2C` (configuration not stated): the half-inhibitory concentration (IC50) in assay [1] was found to be 0.13 nM. Further, the Potency ratio in assay [3] turned out to be 0.05. In assay [4], the Ki was found to be 2.24 nM.

As for `CCC(=O)C1C2CCC(CC1c1ccc3ccccc3c1)N2` (configuration not stated), in assay [1], the IC50 is 0.03 nM. Further, the inhibition constant Ki is 2.05 nM in assay [2] and 0.23 nM in assay [4]. In addition, in assay [3], the Potency ratio amounted to 0.13.

As for `CC(=O)C1C(c2cccc3ccccc23)CC2CCC1N2C` (stereo in doubt; form 2) [listing 1 of 2 here], the Potency ratio in assay [3] was 0.4.

Consider `CCC(=O)C1C(c2ccc3ccccc3c2)CC2CCC1N2C` (stereo in doubt; 8), for which the Potency ratio in assay [3] stood at 0.3.

In assay [1], `CCC(=O)C1C(c2ccc(C)c3ccccc23)CC2CCC1N2C` (configuration not stated) displayed an IC50 of 25.1 nM. The inhibition constant (Ki) in assay [2] worked out at 163 nM; in assay [4] it was 8.99 nM. The Potency ratio in assay [3] amounted to 3.

Regarding `CCC(=O)C1C(c2ccc(C)cc2)CC2CCC1N2C` (configuration not stated), in assay [2], the Ki is 65 nM. Besides, the Potency ratio in assay [3] worked out at 0.06.

Turning to `CC(=O)C1C(c2ccc3ccccc3c2)CC2CCC1N2C` (configuration not stated), in assay [1], the concentration for half-maximal inhibition (IC50) is 1.27 nM. Also, in assay [2], the inhibition constant Ki worked out at 4.9 nM. In addition, the Potency ratio in assay [3] stood at 1.2.

With `CCC(=O)C1C(c2ccc3c(C(C)=O)c(OC)ccc3c2)CC2CCC1N2C` (configuration not stated), the half-maximal inhibitory concentration (IC50) in assay [1] was determined as 12.6 nM. The Ki in assay [2] came to 498 nM; in assay [4], 15.8 nM. Moreover, the Potency ratio in assay [3] was 0.8.

Turning to `CCC(=O)C1C(c2ccc3c([N+](=O)[O-])c(OC)ccc3c2)CC2CCC1N2C` (configuration not stated), the half-maximal inhibitory concentration (IC50) in assay [1] came to 148 nM. Further, the Potency ratio in assay [3] turned out to be 10. In addition, the inhibitory constant (Ki) in assay [4] came to 15 nM.

The compound `CCC(=O)C1C(c2ccc3cc(CC)ccc3c2)CC2CCC1N2C` (configuration not stated) registered an IC50 in assay [1] of 0.15 nM. For the same compound, the results for the Ki in assay [2] and in assay [4] were 27.7 nM and 0.38 nM, respectively. Besides, the Potency ratio in assay [3] was determined as 0.4.

As for `CC(=O)C1C(c2cccc3ccccc23)CC2CCC1N2C` (stereo in doubt; form 2) [listing 2 of 2 here], the affinity in assay [2], expressed as Ki, was 165 nM.

In turn, `CCC(=O)C1C(c2ccc(C(C)C)c3ccccc23)CC2CCC1N2C` (configuration not stated) showed a concentration for half-maximal inhibition (IC50) in assay [1] of 225 nM. Besides, the Ki was more than 10000 nM in assay [2] and 136 nM in assay [4]. Besides, in assay [3], the Potency ratio is 2.

Compound `CCC(=O)C1C(c2ccc3ccc(I)cc3c2)CC2CCC1N2C` (configuration not stated) yielded an IC50 in assay [1] of 0.45 nM. Also, the Potency ratio in assay [3] stood at 0.5. The compound also came in with a Ki in assay [4] of 0.47 nM.
